# Measured values taken from ChEMBL document CHEMBL1777799, “Design, synthesis, and biological evaluation of substituted hydrazone and pyrazole derivatives as selective COX-2 inhibitors: Molecular docking study” (Bioorg Med Chem, 2011).
# Active and inactive are the calls of the source. No cut-off for these calls is given here.
# System: Rattus norvegicus
# Experiment: Antiinflammatory activity in Sprague-Dawley rat assessed as inhibition of carrageenan-induced foot paw oedema at 200 mg/kg, ip after 1 hr by plethysmometer analysis relative to control
# Type: functional
# Conditions: not given
# Method in brief: (§1)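 Male Sprague–Dawley rats (250 g), fasted at least 16 h with water available. Compounds were given i.p. as a 1 mL suspension in 0.5% methyl cellulose; controls received vehicle. Paw volume was read by water-displacement plethysmometer before treatment and 1 and 2 h after. Activity (%) = (1 − D/C) × 100, where D and C are paw-volume changes in treated and control rats; mean ± SEM, n = 4–6.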
row,SMILES,inhibition
1,COc1ccc(N/N=C2/C(c3ccc(Cl)cc3)=NN=C2C(F)(F)F)cc1,inactive

# Same assay, conditions: route intraperitoneal
row,SMILES,inhibition in vivo at 200 mg/kg
1,O=C(/C(=N\Nc1ccc(Br)cc1)C(=O)C(F)(F)F)c1ccc(Cl)cc1,35%
2,O=C(/C(=N\Nc1ccc(Cl)cc1)C(=O)C(F)(F)F)c1ccc(Cl)cc1,26.7%
3,FC(F)(F)C1=NN=C(c2ccc(Cl)cc2)/C1=N/Nc1ccc(Cl)cc1,8.1%
4,O=[N+]([O-])c1ccc(N/N=C2/C(c3ccc(Cl)cc3)=NN=C2C(F)(F)F)cc1,4%
5,O=C(/C=C/c1c(C(F)(F)F)nn(-c2ccccc2)c1-c1ccc(Cl)cc1)c1ccc(Cl)cc1,1.5%
6,FC(F)(F)C1=NN=C(c2ccc(Cl)cc2)/C1=N/Nc1ccccc1Cl,38.4%
7,O=C1CCC/C1=C\c1c(C(F)(F)F)nn(-c2ccccc2)c1-c1ccc(Cl)cc1,80.7%
8,O=C(/C(=N\Nc1ccc([N+](=O)[O-])cc1)C(=O)C(F)(F)F)c1ccc(Cl)cc1,35.8%
9,O=C(/C(=N\Nc1cc(C(F)(F)F)cc(C(F)(F)F)c1)C(=O)C(F)(F)F)c1ccc(Cl)cc1,80%

# System: Rattus norvegicus
# Experiment: Antiinflammatory activity in Sprague-Dawley rat assessed as inhibition of carrageenan-induced foot paw oedema at 100 mg/kg, ip after 1 hr by plethysmometer analysis relative to control
# Type: functional
# Conditions: route intraperitoneal
# Method in brief: as §1
row,SMILES,inhibition in vivo at 100 mg/kg
1,O=C(/C(=N\Nc1ccc(Br)cc1)C(=O)C(F)(F)F)c1ccc(Cl)cc1,0%
2,O=C1CCC/C1=C\c1c(C(F)(F)F)nn(-c2ccccc2)c1-c1ccc(Cl)cc1,37%
3,O=C(/C(=N\Nc1ccc([N+](=O)[O-])cc1)C(=O)C(F)(F)F)c1ccc(Cl)cc1,0%
4,O=C(/C(=N\Nc1cc(C(F)(F)F)cc(C(F)(F)F)c1)C(=O)C(F)(F)F)c1ccc(Cl)cc1,33%

# System: Rattus norvegicus
# Experiment: Antiinflammatory activity in Sprague-Dawley rat assessed as inhibition of carrageenan-induced foot paw oedema at 200 mg/kg, ip after 2 hrs by plethysmometer analysis relative to control
# Type: functional
# Conditions: not given
# Method in brief: as §1
row,SMILES,inhibition
1,COc1ccc(N/N=C2/C(c3ccc(Cl)cc3)=NN=C2C(F)(F)F)cc1,inactive

# Same assay, conditions: route intraperitoneal
row,SMILES,inhibition in vivo at 200 mg/kg
1,O=C(/C(=N\Nc1ccc(Br)cc1)C(=O)C(F)(F)F)c1ccc(Cl)cc1,33.8%
2,O=C(/C(=N\Nc1ccc(Cl)cc1)C(=O)C(F)(F)F)c1ccc(Cl)cc1,35.2%
3,FC(F)(F)C1=NN=C(c2ccc(Cl)cc2)/C1=N/Nc1ccc(Cl)cc1,9.1%
4,O=[N+]([O-])c1ccc(N/N=C2/C(c3ccc(Cl)cc3)=NN=C2C(F)(F)F)cc1,7%
5,O=C(/C=C/c1c(C(F)(F)F)nn(-c2ccccc2)c1-c1ccc(Cl)cc1)c1ccc(Cl)cc1,4.4%
6,FC(F)(F)C1=NN=C(c2ccc(Cl)cc2)/C1=N/Nc1ccccc1Cl,15.1%
7,O=C1CCC/C1=C\c1c(C(F)(F)F)nn(-c2ccccc2)c1-c1ccc(Cl)cc1,82%
8,O=C(/C(=N\Nc1ccc([N+](=O)[O-])cc1)C(=O)C(F)(F)F)c1ccc(Cl)cc1,57.3%
9,O=C(/C(=N\Nc1cc(C(F)(F)F)cc(C(F)(F)F)c1)C(=O)C(F)(F)F)c1ccc(Cl)cc1,88.4%

# System: Rattus norvegicus
# Experiment: Antiinflammatory activity in Sprague-Dawley rat assessed as inhibition of carrageenan-induced foot paw oedema at 100 mg/kg, ip after 2 hrs by plethysmometer analysis relative to control
# Type: functional
# Conditions: route intraperitoneal
# Method in brief: as §1
row,SMILES,inhibition in vivo at 100 mg/kg
1,O=C(/C(=N\Nc1ccc(Br)cc1)C(=O)C(F)(F)F)c1ccc(Cl)cc1,13.9%
2,O=C1CCC/C1=C\c1c(C(F)(F)F)nn(-c2ccccc2)c1-c1ccc(Cl)cc1,67%
3,O=C(/C(=N\Nc1ccc([N+](=O)[O-])cc1)C(=O)C(F)(F)F)c1ccc(Cl)cc1,17.9%
4,O=C(/C(=N\Nc1cc(C(F)(F)F)cc(C(F)(F)F)c1)C(=O)C(F)(F)F)c1ccc(Cl)cc1,59%

# System: Rattus norvegicus
# Experiment: Antiinflammatory activity in ip dosed Sprague-Dawley rat assessed as inhibition of carrageenan-induced foot paw oedema after 2 hrs by plethysmometer analysis
# Type: functional
# Conditions: not given
# Method in brief: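 Rat carrageenan paw oedema: male Sprague–Dawley rats (250 g), fasted ≥16 h, dosed i.p. with a 1 mL suspension in 0.5% methyl cellulose. Paw swelling was measured by plethysmometer water displacement, and percent inhibition was taken against vehicle controls.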
row,SMILES,ED50
1,O=C(/C(=N\Nc1ccc(Br)cc1)C(=O)C(F)(F)F)c1ccc(Cl)cc1,280 mg/kg
2,O=C1CCC/C1=C\c1c(C(F)(F)F)nn(-c2ccccc2)c1-c1ccc(Cl)cc1,118 mg/kg
3,O=C(/C(=N\Nc1ccc([N+](=O)[O-])cc1)C(=O)C(F)(F)F)c1ccc(Cl)cc1,170 mg/kg
4,O=C(/C(=N\Nc1cc(C(F)(F)F)cc(C(F)(F)F)c1)C(=O)C(F)(F)F)c1ccc(Cl)cc1,112 mg/kg

# Biological target: T1, Prostaglandin G/H synthase 1 (Ovis aries, UniProt P05979)
# T1 sequence (P05979 whole entry): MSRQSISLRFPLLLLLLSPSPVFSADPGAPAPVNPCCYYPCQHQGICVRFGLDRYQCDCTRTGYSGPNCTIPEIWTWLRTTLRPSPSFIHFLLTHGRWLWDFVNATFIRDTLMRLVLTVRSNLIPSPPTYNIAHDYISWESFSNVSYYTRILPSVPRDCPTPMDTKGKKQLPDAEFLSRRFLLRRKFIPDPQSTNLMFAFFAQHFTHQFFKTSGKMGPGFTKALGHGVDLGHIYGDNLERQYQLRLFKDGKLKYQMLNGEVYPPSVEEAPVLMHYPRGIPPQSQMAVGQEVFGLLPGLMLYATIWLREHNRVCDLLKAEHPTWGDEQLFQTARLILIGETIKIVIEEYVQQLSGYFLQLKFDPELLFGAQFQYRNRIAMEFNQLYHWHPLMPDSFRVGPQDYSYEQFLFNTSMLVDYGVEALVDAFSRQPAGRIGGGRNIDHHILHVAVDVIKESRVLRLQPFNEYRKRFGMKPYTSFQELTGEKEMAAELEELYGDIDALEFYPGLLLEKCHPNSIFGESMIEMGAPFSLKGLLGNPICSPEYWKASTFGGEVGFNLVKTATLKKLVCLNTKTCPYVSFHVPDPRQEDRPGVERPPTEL
# Experiment: Inhibition of ovine COX1 assessed as PGF2alpha production from PGH2 after 5 mins by enzyme immunoassay
# Conditions: not given
# Method in brief: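 Ovine COX-1 in reaction buffer with 2 mM phenol and heme, preincubated with six test concentrations (1 mL final) for 5 min at 37 °C. Arachidonic acid was then added and the reaction stopped with 1 M HCl after 2 min. Prostanoids were reduced with stannous chloride and quantified by competitive acetylcholinesterase-tracer EIA (Ellman's reagent, 410 nm). IC50 came from concentration–inhibition curves, duplicate determinations.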
row,IC50,SMILES
1,> 50 µM,O=C(/C(=N\Nc1ccc(Br)cc1)C(=O)C(F)(F)F)c1ccc(Cl)cc1
2,> 50 µM,O=C(/C(=N\Nc1ccc(Cl)cc1)C(=O)C(F)(F)F)c1ccc(Cl)cc1
3,> 50 µM,FC(F)(F)C1=NN=C(c2ccc(Cl)cc2)/C1=N/Nc1ccc(Cl)cc1
4,> 50 µM,O=[N+]([O-])c1ccc(N/N=C2/C(c3ccc(Cl)cc3)=NN=C2C(F)(F)F)cc1
5,> 50 µM,O=C(/C=C/c1c(C(F)(F)F)nn(-c2ccccc2)c1-c1ccc(Cl)cc1)c1ccc(Cl)cc1
6,> 50 µM,FC(F)(F)C1=NN=C(c2ccc(Cl)cc2)/C1=N/Nc1ccccc1Cl
7,> 50 µM,O=C1CCC/C1=C\c1c(C(F)(F)F)nn(-c2ccccc2)c1-c1ccc(Cl)cc1
8,> 50 µM,O=C(/C(=N\Nc1ccc([N+](=O)[O-])cc1)C(=O)C(F)(F)F)c1ccc(Cl)cc1
9,> 50 µM,O=C(/C(=N\Nc1cc(C(F)(F)F)cc(C(F)(F)F)c1)C(=O)C(F)(F)F)c1ccc(Cl)cc1
10,> 50 µM,COc1ccc(N/N=C2/C(c3ccc(Cl)cc3)=NN=C2C(F)(F)F)cc1

# Biological target: T2, Prostaglandin G/H synthase 1 (Ovis aries) (UniProt P05979)
# T2 sequence (whole entry): T1 sequence (P05979 whole entry)
# Experiment: Inhibition of ovine COX1 assessed as PGF2alpha production from PGH2 at 0.5 uM after 5 mins by enzyme immunoassay
# Conditions: not given
# Method in brief: (§2)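 Enzyme (ovine COX-1) with heme in buffer containing 2 mM phenol was preincubated with the test compound for 5 min at 37 °C, then given arachidonic acid for 2 min before quenching with 1 M HCl. Products were reduced with stannous chloride and measured by competitive PG-tracer EIA at 410 nm. Percent inhibition was calculated against control incubations.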
row,inhibition,SMILES
1,31%,O=C(/C(=N\Nc1ccc([N+](=O)[O-])cc1)C(=O)C(F)(F)F)c1ccc(Cl)cc1

# Biological target: T2, Prostaglandin G/H synthase 1 (Ovis aries)
# Experiment: Inhibition of ovine COX1 assessed as PGF2alpha production from PGH2 at 100 uM after 5 mins by enzyme immunoassay
# Conditions: not given
# Method in brief: as §2
row,inhibition,SMILES
1,25%,O=C(/C(=N\Nc1ccc([N+](=O)[O-])cc1)C(=O)C(F)(F)F)c1ccc(Cl)cc1
